Screening results as filed in PubChem.
MC4R antag cAMP – human MC4R antagonism in cAMP assay. P32245. MC4R-expressing cells, MTII-stimulated cAMP, LANCE TR-FRET. inhibition, % at 6.5 µM. actives 0.48% (n = 360,000). AID 540295;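 active = inhibition above its plate's cutoff, the mean of tested wells on that plate plus 3 SD, cut at about 29% in these data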;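 also: 0% = Melanotan II alone and 100% = Melanotan II plus saturating MCL0020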
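Assay system: human MC4R-expressing U2OS cells; reagent: Melanotan II stimulation of cells; dosing: 6.5 µM single dose; timing: compound 30 min, challenge 1 h, detection 1 h; signal: TR-FRET cAMP assay; replicates: one well per compound, no replicates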
PfG6PD inh – PfG6PD (Plasmodium falciparum) enzyme inhibition; PfGluPho enzyme, NADPH resazurin-diaphorase fluorescence; inhibition, % at 20 µM; actives 0.78% (n = 350,000);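 active = inhibition reaching at least a set limit at 20 µM in the primary screen, cut at about 59% in these data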;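 also: 0% = DMSO wells with substrate and 100% = DMSO wells lacking glucose-6-phosphate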
MC4R ag barr – activates human MC4R beta-arrestin recruitment. U2OS MC4R beta-arrestin complementation, luminescence; percent of melanotan II response, DMSO zero. activation, % at 8.9 µM. actives 0.98% (n = 360,000);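 active = activation above a per-plate cutoff, the mean activation of sample wells on that plate plus 3 SD, cut at about 8% in these data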
B2AR ag – activates human beta-2 adrenergic receptor causing internalization | AID 504454 | Am2.2-beta2AR cells, FAP receptor internalization, flow cytometry | response, % (concentration not given with the values) | P07550 | actives 0.43% (n = 340,000);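 active = response above a set limit, near 3 SD of response in nonfluorescent compounds, cut at about 42% in these data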
Target sequence (P07550 whole entry, looked up): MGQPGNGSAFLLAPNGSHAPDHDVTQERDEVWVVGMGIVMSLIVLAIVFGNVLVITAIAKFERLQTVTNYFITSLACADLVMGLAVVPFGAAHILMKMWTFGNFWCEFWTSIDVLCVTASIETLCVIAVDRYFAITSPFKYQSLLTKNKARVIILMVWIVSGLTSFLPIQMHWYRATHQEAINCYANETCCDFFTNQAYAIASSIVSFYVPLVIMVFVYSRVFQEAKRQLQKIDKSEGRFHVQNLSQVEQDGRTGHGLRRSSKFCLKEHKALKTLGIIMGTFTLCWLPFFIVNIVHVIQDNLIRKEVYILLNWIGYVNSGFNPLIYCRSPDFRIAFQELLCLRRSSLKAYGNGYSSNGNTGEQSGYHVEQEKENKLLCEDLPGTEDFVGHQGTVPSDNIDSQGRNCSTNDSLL
ABHD5 PLIN5 PPI – inhibitors of human ABHD5-perilipin-5 interaction. AID 602281. Split G. princeps luciferase complementation, luminescence, 4 h. Q00G26+Q8WTS1. actives 0.78% (n = 360,000). inhibition, % at 4 µM;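 active = inhibition above the mean inhibition across every tested compound plus 3 SD, cut at about 22% in these data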;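 also: 0% = DMSO only wells and the 100% control is not disclosed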
PfGluPho conf – confirmation of Plasmodium falciparum G6PD inhibitors; shares compounds with PfG6PD inh; recombinant PfGluPho, NADPH-diaphorase-resazurin fluorescence; inhibition, % at 20 µM; actives 34% (n = 2,400);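 active = inhibition of at least 50% at 20 µM in any single replicate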;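 also: 0% = DMSO with substrate and 100% = DMSO lacking glucose-6-phosphate substrate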
Diaph ctr 10uM – inhibits diaphorase or oxidizes, flagging false PfG6PD hits; actives 39% (n = 820); shares compounds with PfG6PD inh; AID 504862; diaphorase-coupled resazurin reduction, fluorescence, NADPH 10 uM; inhibition, % at 20 µM;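 active = average inhibition reaching 50% or more with the compound at 20 µM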;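 also: resorufin red fluorescence formed as diaphorase reduces resazurin using NADPH; 0% = DMSO with enzyme and 100% = DMSO without enzyme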
Diaphorase 30uM – counter-screen for P. falciparum G6PD inhibitors: diaphorase inhibitors, oxidizers | AID 504863 | inhibition, % at 20 µM | Diaphorase/resazurin coupled assay, resorufin fluorescence, 30 uM NADPH | shares compounds with PfG6PD inh | actives 29% (n = 820);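 active = inhibition averaging 50% or more, tested at 20 µM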;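 also: 0% = DMSO with enzyme and 100% = DMSO wells lacking diaphorase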
* marks the source's active call; other numbers are inactive results; x = no result given. An excerpt weighted towards active compounds, which were near 3% of everything screened.

SMILES | MC4R antag cAMP | PfG6PD inh | MC4R ag barr | B2AR ag | ABHD5 PLIN5 PPI | PfGluPho conf | others
S=C(Nc1ccc(Cl)cc1Cl)Nn1cnnc1 | -5 | 47 | -1 | -4 | -14 | -24
C/C(Cn1nnc([N+](=O)[O-])n1)=N\NC(=O)c1ccccc1O | 1 | 67* | 4 | 9 | 2 | 75* | Diaph ctr 10uM=31;Diaphorase 30uM=34
C=CCC1(CC=C)CCCN1C(=O)c1ccc2oc(CCCC)nc2c1 | 3 | 0 | 4 | x | 0 | x
Cc1onc(C(=O)Nc2sc3c(c2C(N)=O)CCCC3)c1[N+](=O)[O-] | -2 | 64* | -3 | -9 | -2 | 47
Cc1ccc(-c2nc3ccc([N+](=O)[O-])cc3[nH]2)cc1 | 9 | 99* | -4 | 12 | 6 | 38
CC(=O)c1ccc(S(=O)(=O)NCCc2csc(-c3cccnc3)n2)cc1 | 0 | -5 | -3 | -1 | 0 | x
COc1ccc2nc(NC(=O)C3CCCN(S(=O)(=O)c4cccc5nonc45)C3)sc2c1 (centres undefined) | 13 | -12 | 0 | 4 | 4 | x
Nc1nc2ccccc2cc1C(=O)NCCCCc1ccccc1 | x | x | x | x | 4 | x
Cc1ccc(-c2csc(NC(=O)/C=C/c3ccco3)c2C(=O)O)cc1 | -2 | 93* | -2 | 12 | 5 | 58* | Diaph ctr 10uM=58*;Diaphorase 30uM=59*
COc1ccc(N2C(=NC(=O)C3CCCCC3)SC3CS(=O)(=O)CC32)c(OC)c1 (centres undefined) | 18 | 1 | -1 | -4 | -4 | x
CCOc1ccc(Cl)cc1S(=O)(=O)N1CCC(C(=O)NCC2CCCO2)CC1 (centres undefined) | 0 | -15 | 0 | -8 | 8 | x
O=C(CSCC(=O)OCC(=O)c1ccc(Br)cc1)Nc1ccc(Br)cc1 | 1 | -19 | 2 | -1 | 4 | x
CCOC(=O)C1=C[C@@H](CC)N(S(=O)(=O)c2ccc(C)cc2)[C@H]1c1cccs1 | x | x | x | x | 3 | x
C=CCNc1nc2c3ccccc3n(C(C)=O)c2s1 | 3 | 64* | -2 | -22 | -35 | 8
CC(Nc1ccc(N2CCOCC2)cc1)C(=O)N1c2ccccc2CC1C (centres undefined) | -6 | 69* | 0 | -7 | 1 | -9
CC(C)OP(=O)(OC(C)C)C(Nc1ccc([N+](=O)[O-])cc1)c1cccc([N+](=O)[O-])c1 (centres undefined) | 5 | 7 | -3 | 2 | 2 | x
Nc1nc(SCCO)[nH]c(=O)c1NC(=O)c1ccco1 | 2 | -5 | -1 | 0 | 1 | x
c1ccc(COn2nnc3ccccc32)c(COn2nnc3ccccc32)c1 | 6 | 50 | 2 | -15 | -4 | 14
O=[N+]([O-])c1cccc(CSC2=NCCN2S(=O)(=O)c2ccccc2)c1 | -5 | 72* | -1 | 24 | -5 | 19
Cc1cccc(N(CC(=O)N/N=C/c2cc([N+](=O)[O-])ccc2Cl)S(C)(=O)=O)c1C | -7 | 123* | 0 | 10 | 3 | 82* | Diaph ctr 10uM=79*;Diaphorase 30uM=71*
COC(=O)c1c(NC(=O)CSc2nnc3ccccn23)sc2c1CCC2 | 15 | -7 | 1 | -8 | 4 | x
CCCc1c(C(=O)N/N=C(\C)c2ccccn2)nnn1-c1nonc1N | -3 | 7 | -3 | x | -2 | x
C[C@H]1CN([C@@H](C)CO)C(=O)CCCn2nncc2CO[C@H]1CN(C)C(=O)NC1CCCCC1 | 8 | 4 | 3 | x | -10 | x
CCOC(=O)c1c(NC(=O)Nc2ccccc2)sc(C)c1C | 3 | 49 | 5 | -6 | -8 | x
Oc1ccccc1-n1c(-c2ccccc2)ccc1-c1ccccc1 | 11 | 15 | 6 | 1 | -15 | x
SMILES | MC4R antag cAMP | PfG6PD inh | MC4R ag barr | B2AR ag | ABHD5 PLIN5 PPI | PfGluPho conf | others
Cc1ccc(NC(=O)c2cc(C)n(-c3ccccc3)c2C)cc1 | 14 | 95* | -1 | 12 | 3 | 53* | Diaph ctr 10uM=53*;Diaphorase 30uM=34
COc1ccccc1NS(=O)(=O)c1cc(NC(=O)C(C)C)ccc1N1CCCCC1 | 9 | 61* | 0 | 4 | 2 | 18
CCn1ncc2c(OCc3ccc(C#N)cc3)cc(C)nc21 | -9 | 68* | 6 | 8 | -5 | 22
CCn1c(N)c(C(=O)NCC2CCCO2)sc1=S (centres undefined) | 7 | 61* | -2 | -3 | 0 | 40
COc1ccc(Cl)cc1S(=O)(=O)N1CCC(C(=O)NCCC2=CCCCC2)CC1 | 10 | -3 | -3 | -1 | 7 | x
Cc1ccc(/C=C2\Oc3cc(OCC(=O)NN)ccc3C2=O)o1 | 17 | 21 | 0 | 4 | -1 | x
Nc1ccc(CNC(=O)OCC2c3ccccc3-c3ccccc32)cc1 | -6 | 117* | 0 | -2 | 2 | 74* | Diaph ctr 10uM=65*;Diaphorase 30uM=56*
CC(C)(C)c1ccc(N=C2SCC(=O)N2Cc2cccs2)cc1 | 5 | 64* | -2 | 2 | -2 | -20
O=C(COC(=O)c1ccccn1)c1ccc([N+](=O)[O-])cc1 | 9 | 63* | -4 | 2 | -7 | 41
COc1ccc(-c2cn3cc(Cl)ccc3n2)cc1OC | -4 | 133* | 0 | -7 | -3 | 77* | Diaph ctr 10uM=62*;Diaphorase 30uM=57*
O=C(N/N=C/c1cccc([N+](=O)[O-])c1)C(=O)N1CCCCCC1 | 5 | 80* | 0 | -1 | -10 | 58* | Diaph ctr 10uM=60*;Diaphorase 30uM=47
NC(=O)N/N=C/c1ccc(-n2nncc2-c2ccc(Cl)cc2)cc1 | 10 | 77* | 4 | 6 | -6 | 50* | Diaph ctr 10uM=48;Diaphorase 30uM=50
Cc1ccn2c(Cc3ccccc3)c(-c3ccccc3)nc2c1 | 2 | 12 | -1 | x | -9 | x
[O-]/[N+](=C/c1cccnc1)c1ccc(Br)cc1 | 0 | 105* | -1 | -1 | -22 | 78* | Diaph ctr 10uM=68*;Diaphorase 30uM=33
CC(C)CN(C(=O)COC(=O)c1cccnc1Cl)c1c(N)n(Cc2ccccc2)c(=O)[nH]c1=O | 4 | -1 | -1 | -1 | -5 | x
COc1cc(CNCCc2ccc(S(N)(=O)=O)cc2)ccc1OCC(=O)NC1CCCCC1 | -1 | -3 | 0 | -7 | 0 | x
COc1ccc(NC2CCCN(Cc3cccc4cnccc34)C2)cc1OC (centres undefined) | 0 | 65* | -1 | -2 | 2 | 58* | Diaph ctr 10uM=10;Diaphorase 30uM=2
COc1cc(/C=N/O)ccc1Oc1ccc([N+](=O)[O-])cc1[N+](=O)[O-] | 8 | 29 | -1 | -8 | 1 | x
Cc1cc(=O)[nH]c(N/N=C/c2c(C)nn(-c3ccccc3)c2Cl)n1 | 22 | 86* | 1 | -6 | 2 | 78* | Diaph ctr 10uM=-14;Diaphorase 30uM=-11
NC(=O)Nc1cc(Cl)ccc1Cl | -1 | 7 | -2 | -2 | 6 | x
O=C(Nc1nc(=S)ss1)c1c(F)cccc1F | -2 | 62* | -2 | 9 | -5 | 11
Cc1ccc(Nc2cc(C)nc(-c3ccccc3)n2)cc1 | -5 | 65* | -1 | 4 | -3 | -4
Nc1cc2nc3ccccc3oc-2cc1=O | -10 | 74* | -1 | -137 | -10 | 19
